In ChEMBL document CHEMBL3045116, “Synthesis and biological evaluation of 2-(5-substituted-1-((diethylamino)methyl)-2-oxoindolin-3-ylidene)-N-substituted-hydrazinecarbothioamides” (Med Chem Res, 2013):

Experiments:
Influenza B virus = assay: Antiviral activity against Influenza B virus infected in MDCK cells assessed as reduction of virus-induced cytopathic effect after 3 days by colorimetric formazan-based MTS assay; format: functional, organism-based; settings: 72 h
Outline: (§1)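 Confluent cell monolayers were infected with 100 CCID50 of virus, and serial dilutions of compound were added at the time of infection.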

Influenza A virus H3N2 = assay: Antiviral activity against Influenza A virus H3N2 infected MDCK cells assessed as reduction of virus-induced cytopathic effect after 3 days by colorimetric formazan-based MTS assay; format: functional, organism-based; settings: 72 h; outline: as §1
Human alphaherpesvirus 1 [1] = assay: Antiviral activity against Human herpesvirus 1 strain KOS infected human HEL cells assessed as reduction of virus-induced cytopathic effect after 3 days by colorimetric formazan-based MTS assay; format: functional, organism-based; settings: Human alphaherpesvirus 1, KOS, 72 h; outline: as §1
Felid alphaherpesvirus 1 = assay: Antiviral activity against Felid herpesvirus 1 infected cat CRFK cells assessed as reduction of virus-induced cytopathic effect after 3 days by colorimetric formazan-based MTS assay; format: functional, organism-based; settings: Felid alphaherpesvirus 1, CRFK, 72 h
Outline: (§2)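 Cells grown to confluency in 96-well plates ([…], Vero for lines 9–10) were infected with 100 CCID50 of virus, and serial compound dilutions were added at infection. Plates were incubated at 37 °C for 3 days, until complete CPE appeared in untreated virus controls.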

[2] = system: Feline infectious peritonitis virus; assay: Antiviral activity against Feline Infectious peritonitis virus infected cat CRFK cells assessed as reduction of virus-induced cytopathic effect after 3 days by colorimetric formazan-based MTS assay; format: functional, organism-based; settings: Alphacoronavirus 1, CRFK, 72 h; outline: as §1
[3] = Cytotoxicity against Felis catus (cat) CRFK cells assessed as change in cellular morphology; format: cell-based; settings: crfk
Outline: (§3)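 Uninfected cells were exposed to compound in parallel with the antiviral cultures. The read-out is the minimum cytotoxic concentration that causes a microscopically detectable alteration of normal cell morphology.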

[4] = Inhibition of beta lactamase assessed as increase in time taken for iodine decolorization relative to control; parameters: concentration or dose not given beside the values; settings: concentration not given here
[5] = Inhibition of beta lactamase assessed as time for decolorization of iodine (reference value: 79.5 secs)
CCRF-CEM = assay: Cytotoxicity against Homo sapiens (human) CEM cells assessed as growth inhibition after 72 hr by coulter counter analysis; format: functional, cell-based
Outline: (§4)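 Cells in growth medium were allowed to proliferate with variable compound amounts at 37 °C in a humidified CO2 atmosphere. Incubation ran 48 h for L1210, 72 h for CEM and 96 h for HeLa. Cells were then counted with a Coulter counter.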

L1210 = assay: Cytotoxicity against Mus musculus (mouse) L1210 cells assessed as growth inhibition after 48 hr by coulter counter analysis; format: functional, cell-based; settings: L1210, 48 h; outline: as §4
Influenza A virus = assay: Antiviral activity against Unidentified Influenza A virus (H1N1) infected MDCK cells assessed as reduction of virus-induced cytopathic effect after 3 days by colorimetric formazan-based MTS assay; format: functional, organism-based; settings: 72 h; outline: as §1
[6] = (§5) Cytotoxicity against MDCK cells assessed as change in cellular morphology; format: cell-based, Canis lupus familiaris; settings: dog, MDCK cells; outline: as §3
MDCK = assay: as §5; format: cell-based, Canis lupus familiaris; settings: dog, mdck; outline: as §3
Punta Toro virus = assay: Antiviral activity against Punta Toro virus infected in African green monkey Vero cells assessed as reduction of virus-induced cytopathic effect after 3 days by colorimetric formazan-based MTS assay; format: functional, organism-based; settings: 72 h; outline: as §1
Coxsackievirus B4 [7] = assay: Antiviral activity against Human coxsackievirus B4 infected African green monkey Vero cells assessed as reduction of virus-induced cytopathic effect after 3 days by colorimetric formazan-based MTS assay; format: functional, organism-based; settings: Enterovirus B, 72 h; outline: as §1
Respirovirus muris = assay: Antiviral activity against Sendai virus infected African green monkey Vero cells assessed as reduction of virus-induced cytopathic effect after 3 days by colorimetric formazan-based MTS assay; format: functional, organism-based; settings: 72 h
[8] = system: Mammalian orthoreovirus 1; assay: Antiviral activity against Mammalian orthoreovirus 1 infected African green monkey Vero cells assessed as reduction of virus-induced cytopathic effect after 3 days by colorimetric formazan-based MTS assay; format: functional, organism-based; settings: Mammalian orthoreovirus 1, Vero, 72 h; outline: as §2
Human respirovirus 3 = assay: Antiviral activity against Human parainfluenza virus 3 infected African green monkey Vero cells assessed as reduction of virus-induced cytopathic effect after 3 days by colorimetric formazan-based MTS assay; format: functional, organism-based; settings: Human respirovirus 3, Vero, 72 h; outline: as §2
[9] = Cytotoxicity against Chlorocebus aethiops (African green monkey) Vero cells assessed as change in cellular morphology; format: cell-based; settings: chlorocebus sabaeus
[10] = system: Respiratory syncytial virus; assay: Antiviral activity against Respiratory syncytial virus infected human HeLa cells assessed as reduction of virus-induced cytopathic effect after 3 days by colorimetric formazan-based MTS assay; format: functional, organism-based; settings: 72 h; outline: as §1
[11] = system: Vesicular stomatitis virus; assay: Antiviral activity against Vesicular stomatitis virus infected human HeLa cells assessed as reduction of virus-induced cytopathic effect after 3 days by colorimetric formazan-based MTS assay; format: functional, organism-based; settings: 72 h; outline: as §1
Coxsackievirus B4 [12] = assay: Antiviral activity against Human coxsackievirus B4 infected human HeLa cells assessed as reduction of virus-induced cytopathic effect after 3 days by colorimetric formazan-based MTS assay; format: functional, organism-based; settings: Enterovirus B, 72 h; outline: as §1
[13] = (§6) Cytotoxicity against Homo sapiens (human) HeLa cells assessed as change in cellular morphology; format: cell-based; settings: HeLa cells; outline: as §3
HeLa = assay: as §6; format: cell-based; settings: hela; outline: as §3
Human alphaherpesvirus 1 [14] = assay: Antiviral activity against acyclovir-resistant thymidine kinase negative Human herpesvirus 1 strain KOS infected human HEL cells assessed as reduction of virus-induced cytopathic effect after 3 days by colorimetric formazan-based MTS assay; format: functional, organism-based; settings: Human alphaherpesvirus 1, KOS, 72 h; outline: as §1
[15] = system: Vesicular stomatitis virus; assay: Antiviral activity against Vesicular stomatitis virus infected human HEL cells assessed as reduction of virus-induced cytopathic effect after 3 days by colorimetric formazan-based MTS assay; format: functional, organism-based; settings: 72 h; outline: as §1
Vaccinia virus = assay: Antiviral activity against Vaccinia virus infected human HEL cells assessed as reduction of virus-induced cytopathic effect after 3 days by colorimetric formazan-based MTS assay; format: functional, organism-based; settings: Orthopoxvirus vaccinia, 72 h; outline: as §1
Human alphaherpesvirus 2 = assay: Antiviral activity against Human herpesvirus 2 strain G infected human HEL cells assessed as reduction of virus-induced cytopathic effect after 3 days by colorimetric formazan-based MTS assay; format: functional, organism-based; settings: Human alphaherpesvirus 2, strain G, 72 h; outline: as §1
[16] = Cytotoxicity against Homo sapiens (human) HEL cells assessed as change in cellular morphology; format: cell-based
Candida albicans = assay: Antifungal activity against Candida albicans assessed as growth inhibition at 50 ug/ml by cup-plate method (reference value: 8 to 10 mm); format: functional; settings: read-out: DIZ
Aspergillus niger = assay: Antifungal activity against Aspergillus niger assessed as growth inhibition at 50 ug/ml by cup-plate method (reference value: 8 to 10 mm); format: functional; settings: read-out: DIZ
Salmonella typhi = assay: Antibacterial activity against Salmonella enterica subsp. enterica serovar Typhi assessed as growth inhibition at 50 ug/ml by cup-plate method (reference value: 8 to 10 mm); format: functional; settings: read-out: DIZ
Proteus vulgaris = assay: Antibacterial activity against Proteus vulgaris assessed as growth inhibition at 50 ug/ml by cup-plate method (reference value: 8 to 10 mm); format: functional; settings: read-out: DIZ
Escherichia coli = assay: Antibacterial activity against Escherichia coli assessed as growth inhibition at 50 ug/ml by cup-plate method (reference value: 8 to 10 mm); format: functional; settings: read-out: DIZ
Bacillus subtilis = assay: Antibacterial activity against Bacillus subtilis assessed as growth inhibition at 50 ug/ml by cup-plate method (reference value: 8 to 10 mm); format: functional; settings: read-out: DIZ
Klebsiella pneumoniae = assay: Antibacterial activity against Klebsiella pneumoniae assessed as growth inhibition at 50 ug/ml by cup-plate method (reference value: 8 to 10 mm); format: functional; settings: read-out: DIZ
Staphylococcus aureus = assay: Antibacterial activity against Staphylococcus aureus assessed as growth inhibition at 50 ug/ml by cup-plate method (reference value: 8 to 10 mm); format: functional; settings: read-out: DIZ

SMILES: CCN(CC)CN1C(=O)/C(=N/NC(=S)Nc2ccc(OC)cc2)c2cc(Cl)ccc21
- EC50 (Influenza B virus): > 0.8 µM
- EC50 (Influenza A virus H3N2): > 0.8 µM
- EC50 (Human alphaherpesvirus 1 [1]): > 20 µM
- EC50 (Felid alphaherpesvirus 1): > 0.8 µM
- EC50 [2]: > 0.8 µM
- CC50 [3]: 3.6 µM
- inhibition [4]: 52.6%
- TIME [5]: 0.0466 h
- IC50 (CCRF-CEM): 6.9 µM
- IC50 (L1210): 11 µM
- EC50 (Influenza A virus): > 0.8 µM
- MCC [6]: ≥ 800 nM
- CC50 (MDCK): 11.1 µM
- EC50 (Punta Toro virus): > 0.8 µM
- EC50 (Coxsackievirus B4 [7]): > 0.8 µM
- EC50 (Respirovirus muris): > 0.8 µM
- EC50 [8]: > 0.8 µM
- EC50 (Human respirovirus 3): > 0.8 µM
- MCC [9]: 4 µM
- EC50 [10]: > 0.8 µM
- EC50 [11]: > 0.8 µM
- EC50 (Coxsackievirus B4 [12]): > 0.8 µM
- MCC [13]: 4 µM
- CC50 (HeLa): 13.2 µM
- EC50 (Human alphaherpesvirus 1 [14]): > 20 µM
- EC50 [15]: > 20 µM
- EC50 (Vaccinia virus): > 20 µM
- EC50 (Human alphaherpesvirus 2): > 20 µM
- MCC [16]: 100 µM
- zone of inhibition at 50 µg/mL (Candida albicans): 11 mm
- zone of inhibition at 50 µg/mL (Aspergillus niger): 11 mm
- zone of inhibition at 50 µg/mL (Salmonella typhi): 21 mm
- zone of inhibition at 50 µg/mL (Proteus vulgaris): 21 mm
- zone of inhibition at 50 µg/mL (Escherichia coli): 11 mm
- zone of inhibition at 50 µg/mL (Bacillus subtilis): 11 mm
- zone of inhibition at 50 µg/mL (Klebsiella pneumoniae): 11 mm
- zone of inhibition at 50 µg/mL (Staphylococcus aureus): 11 mm
